Source: ChEMBL document CHEMBL1240313, “A clinical drug library screen identifies astemizole as an antimalarial agent” (Nat Chem Biol, 2006)
Calls of active or inactive are those of the source. The rule behind the calls is not given here.

What was measured:
Heme [1] = assay: Displacement of [3H]astemizole from free heme crystal at 15 uM after 16 hrs by scintillation counting
Outline: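 [3H]-astemizole (27 Ci/mmol) was incubated in triplicate with a 5 nmol heme crystal seed and 50 µM heme in 0.1 M ammonium acetate, pH 4.8, for 16 h at 37°C. Crystal was pelleted, sonicated, and spun through 1.7 M sucrose at 200,000 × g. The pellet was decrystallized in 50 mM NaOH/2% SDS and counted by scintillation.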

Heme [2] = assay: Inhibition of heme crystallization after 16 hrs
Outline: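 Heme crystal extension was seeded with 2.5 nmol heme crystal and run with 50 µM heme in 0.1 M ammonium acetate, pH 4.8, at 37°C for 16 h. Crystal extension was quantified by the differential solubility of free versus crystalline heme in 0.15 M sodium bicarbonate. IC50 came from a four-parameter logistic fit and is given as mean ± s.e.m. of triplicate experiments.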

Heme [3] = assay: Inhibition of heme crystallization at 7.5 uM after 24 hrs at pH 5.2 - 5.6
Plasmodium falciparum [4] = assay: Antiplasmodial activity against Plasmodium falciparum infected in erythrocytes assessed as stabilization of free heme at 0.05 uCi after 16 hrs by scintillation counting; format: functional, organism-based; conditions: tested as the 3H-labelled form
Plasmodium vinckei [5] = assay: Antimalarial activity against chloroquine-sensitive Plasmodium vinckei infected in mice (Mus musculus) assessed as reduction in parasitemia at 30 mg/m'2, intraperitoneally […]; format: functional
Plasmodium falciparum [6] = assay: Antimalarial activity against Plasmodium falciparum 3D7 assessed as inhibition of parasite growth after 48 to 96 hrs by [3H]hypoxanthine incorporation assay; format: functional, organism-based
Outline: (§1)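 Synchronized ring-stage parasites in RPMI 1640 with 10% human serum, 0.2% parasitemia and 2-4% hematocrit, were exposed to drug for 48 or 96 h with [3H]-hypoxanthine. Growth was read as radioactive incorporation. IC50 came from a four-parameter logistic fit and is given as mean ± s.e.m. of triplicate experiments.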

Plasmodium yoelii [7] = assay: Antimalarial activity against chloroquine-sensitive Plasmodium yoelii 17X infected in mice (Mus musculus) assessed as complete cure from parasite infection at 15 mg/m'2, intraperitoneal daily for 4 days administered 2 hrs post infection measured on day 5; format: functional, organism-based
Outline: (§2)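 P. yoelii 17X lethal strain was used in male C57/BL6 mice (5-6 weeks, 25 ± 2 g), assessed by the 4-d suppression test. Drug or an equal volume of vehicle was given intraperitoneally or per os. Parasitemia is reported as mean ± s.e.m. Cure meant survival to day 30 with cleared parasitemia and no recrudescence over a further 30 days. Two-tailed t-test was used.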

Plasmodium falciparum [8] = assay: Antimalarial activity against Plasmodium falciparum ItG assessed as inhibition of parasite growth after 48 to 96 hrs by [3H]hypoxanthine incorporation assay; format: functional, organism-based; outline: as §1
Plasmodium vinckei [9] = assay: Antimalarial activity against chloroquine-sensitive Plasmodium vinckei infected in mice (Mus musculus) assessed as complete cure from parasite infection at 30 mg/m'2, intraperitoneally qd for 4 days administered 2 hrs post infection measured on day 5; format: functional
Outline: (§3)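 Male C57/BL6 mice (5-6 weeks, 25 ± 2 g) were infected with the P. vinckei Rhodain strain and assessed by the 4-d parasite suppression test. Astemizole tartrate or acetate, or an equal volume of vehicle, was given intraperitoneally or per os. Parasitemia is reported as mean ± s.e.m. Cure meant survival to 30 days post infection with parasitemia cleared and no recrudescence over the next 30 days. Two-tailed Student's t-test was used.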

Plasmodium yoelii [10] = assay: Antimalarial activity against chloroquine-sensitive Plasmodium yoelii 17X infected in mice (Mus musculus) assessed as reduction in parasitaemia at 15 mg/m'2, […] administered 2 hrs post infection […]; format: functional
Plasmodium yoelii [11] = assay: Antimalarial activity against chloroquine-sensitive Plasmodium yoelii 17X infected in mice (Mus musculus) assessed as complete cure from parasite infection at 300 mg/m'2, perorally daily for 4 days administered 2 hrs post infection measured on day 4; format: functional, organism-based; outline: as §2
Plasmodium falciparum [12] = assay: Antimalarial activity against Plasmodium falciparum Dd2 assessed as inhibition of parasite growth after 48 to 96 hrs by [3H]hypoxanthine incorporation assay; format: functional, organism-based; outline: as §1
Plasmodium vinckei [13] = assay: Antimalarial activity against chloroquine-sensitive Plasmodium vinckei infected in mice (Mus musculus) assessed as complete cure from parasite infection at 300 mg/m'2, perorally qd for 4 days administered 2 hrs post infection measured on day 4; format: functional; outline: as §3
Plasma = assay: Metabolic stability in human plasma assessed as desmethylastemizole half life; format: ADME, cell-free
Plasmodium vinckei [14] = assay: Antimalarial activity against chloroquine-sensitive Plasmodium vinckei infected in mice (Mus musculus) assessed as reduction in parasitemia at 15 mg/m'2, intraperitoneally […]; format: functional
Plasmodium vinckei [15] = assay: Antimalarial activity against chloroquine-sensitive Plasmodium vinckei infected in mice (Mus musculus) assessed as complete cure from parasite infection at 15 mg/m'2, intraperitoneally qd for 4 days administered 2 hrs post infection measured on day 5; format: functional; outline: as §3
[16] = Oral bioavailability in human; format: ADME, organism-based; conditions: in vivo, read-out: Activity
[17] = Drug level in hemozoin of Plasmodium falciparum Dd2 at 1.5 uCi after 20 hrs; format: ADME; conditions: plasmodium falciparum dd2, 20 h
Outline: (§4)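 Duplicate 12 mL ring-stage cultures at 5% parasitemia were incubated with 1.5 µCi [3H]-astemizole for 20 h. Erythrocytes were harvested at the trophozoite stage and washed. Hemozoin was extracted by hypotonic lysis and purified by sucrose-cushion ultracentrifugation, then decrystallized in NaOH/SDS and counted by scintillation.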

[18] = Drug level in hemozoin of Plasmodium falciparum 3D7 at 1.5 uCi after 20 hrs; format: ADME; conditions: plasmodium falciparum 3d7, 20 h; outline: as §4
[19] = Drug level in chloroquine-sensitive Plasmodium falciparum 3D7 lysate at 1.5 uCi after 20 hrs; format: ADME; conditions: plasmodium falciparum 3d7, 20 h
[20] = Drug level in chloroquine-resistant Plasmodium falciparum Dd2 lysate at 1.5 uCi after 20 hrs; format: ADME; conditions: plasmodium falciparum dd2, 20 h
Outline: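 Duplicate 12 mL ring-synchronized cultures (RPMI 1640, 10% human serum; 5% parasitemia) incubated 20 h with 1.5 µCi tritiated drug. Trophozoite-stage erythrocytes harvested and washed once. Hemozoin released by hypotonic lysis, then pelleted through 1.7 M sucrose/50 mM Tris-HCl pH 8.0 at 200,000 × g for 15 min. Pellet decrystallized in 50 mM NaOH, 2% SDS; radioactivity read by scintillation counting.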

[21] = Drug level in chloroquine-sensitive Plasmodium falciparum Dd2 culture at 1.5 uCi after 20 hrs; format: ADME; conditions: plasmodium falciparum dd2, 20 h
[22] = Drug level in Plasmodium falciparum Dd2 infected erythrocyte lysate at 1.5 uCi after 20 hrs; format: ADME, cell-based
[23] = Drug level in Plasmodium falciparum 3D7 infected erythrocyte lysate at 1.5 uCi after 20 hrs; format: ADME, cell-based
[24] = Drug level in chloroquine-sensitive Plasmodium falciparum 3D7 culture at 1.5 uCi after 20 hrs; format: ADME; conditions: plasmodium falciparum 3d7, 20 h

C=C[C@H]1CN2CC[C@H]1C[C@@H]2[C@@H](O)c1ccnc2ccc(OC)cc12
Activity (Heme [1]): Active
inhibition (Heme [2]): Active

C=C[C@H]1CN2CC[C@H]1C[C@H]2[C@H](O)c1ccnc2ccc(OC)cc12
Activity (Heme [1]): inactive
inhibition (Heme [2]): inactive

CC1(C)S[C@@H]2[C@H](NC(=O)[C@H](N)c3ccccc3)C(=O)N2[C@H]1C(=O)O
Activity (Heme [1]): inactive
inhibition (Heme [2]): inactive

CCN(CC)CCCC(C)Nc1c2ccc(Cl)cc2nc2ccc(OC)cc12 (stereo unspecified)
Activity (Heme [1]): Active
inhibition (Heme [2]): Active

CCN(CC)CCCC(C)Nc1ccnc2cc(Cl)ccc12 (stereo unspecified)
Activity (Heme [1]; tested as the 3H-labelled form): inactive
inhibition (Heme [3]; tested as the 3H-labelled form): Active
Activity (Plasmodium falciparum [4]): Active

COc1ccc(CCN(C)CCCC(C#N)(c2ccc(OC)c(OC)c2)C(C)C)cc1OC (stereo unspecified)
Activity (Heme [1]): inactive
inhibition (Heme [2]): inactive

C[C@@H]1CC[C@H]2[C@@H](C)C(=O)O[C@@H]3O[C@@]4(C)CC[C@@H]1[C@]32OO4
Activity (Heme [1]): inactive
inhibition (Heme [2]): inactive

OC(c1cc(C(F)(F)F)nc2c(C(F)(F)F)cccc12)C1CCCCN1 (stereo unspecified)
Activity (Heme [1]): inactive
inhibition (Heme [2]): inactive

COc1ccc(CCN2CCC(Nc3nc4ccccc4n3Cc3ccc(F)cc3)CC2)cc1 [ASTEMIZOLE]
IC50 (Heme [2]): 12.3 µM
inhibition (INH) (Plasmodium vinckei [5]): 80%
inhibition (Heme [3]): Active
IC50 (Plasmodium falciparum [6]): 0.227 µM
Activity (Plasmodium falciparum [4]): Active
Activity (Plasmodium yoelii [7]): inactive
IC50 (Plasmodium falciparum [8]): 0.734 µM
Activity (Plasmodium vinckei [9]): inactive
inhibition (INH) (Plasmodium yoelii [10]): 44%
Activity (Plasmodium yoelii [11]): Active
IC50 (Plasmodium falciparum [12]): 0.457 µM
Activity (Plasmodium vinckei [13]): Active

Oc1ccc(CCN2CCC(Nc3nc4ccccc4n3Cc3ccc(F)cc3)CC2)cc1 [DESMETHEYLASTEMIZOLE]
IC50 (Heme [2]): 8.13 µM
t1/2 (Plasma): 170 h
IC50 (Plasmodium falciparum [6]): 0.117 µM
inhibition (INH) (Plasmodium vinckei [14]): <=81%
Activity (Plasmodium yoelii [7]): inactive
IC50 (Plasmodium falciparum [8]): 0.0568 µM
inhibition (INH) (Plasmodium yoelii [10]): 40%
Activity (Plasmodium vinckei [15]): inactive
bioavailability [16]: 95%
IC50 (Plasmodium falciparum [12]): 0.106 µM

Fc1ccc(Cn2c(NC3CCNCC3)nc3ccccc32)cc1 [TECASTEMIZOLE]
IC50 (Plasmodium falciparum [6]): 4.48 µM
IC50 (Plasmodium falciparum [8]): 2.23 µM
IC50 (Plasmodium falciparum [12]): 3.59 µM

[3H]C([3H])([3H])Oc1ccc(CCN2CCC(Nc3nc4ccccc4n3Cc3ccc(F)cc3)CC2)cc1 [[3H]-ASTEMIZOLE]
Drug uptake [17]: 21389 cpm/uL
Drug uptake [18]: 19656 cpm/uL
Drug uptake [19]: 2105 cpm/uL
Drug uptake [20]: 2598 cpm/uL
Drug uptake [21]: 17.9 cpm/uL
Drug uptake [22]: 144 cpm/uL
Drug uptake [23]: 179 cpm/uL
Drug uptake [24]: 20.9 cpm/uL

[3H]c1nc2c([3H])c(Cl)c([3H])c([3H])c2c(N([3H])C([3H])(C([3H])([3H])[3H])C([3H])([3H])C([3H])([3H])C([3H])([3H])N(C([3H])([3H])C([3H])([3H])[3H])C([3H])([3H])C([3H])([3H])[3H])c1[3H] (stereo unspecified) [[3H]-CHLOROQUINE]
IC50 (Heme [2]): 5.74 µM
